Experiments:
[1] = molecular target: T1, 5-hydroxytryptamine receptor 1A (Homo sapiens, UniProt P08908); assay: Displacement of [3H]8-OH-DPAT from human recombinant 5HT1A receptor expressed in HEK293 cells; assay type: cell-based
T1 sequence (P08908 whole entry): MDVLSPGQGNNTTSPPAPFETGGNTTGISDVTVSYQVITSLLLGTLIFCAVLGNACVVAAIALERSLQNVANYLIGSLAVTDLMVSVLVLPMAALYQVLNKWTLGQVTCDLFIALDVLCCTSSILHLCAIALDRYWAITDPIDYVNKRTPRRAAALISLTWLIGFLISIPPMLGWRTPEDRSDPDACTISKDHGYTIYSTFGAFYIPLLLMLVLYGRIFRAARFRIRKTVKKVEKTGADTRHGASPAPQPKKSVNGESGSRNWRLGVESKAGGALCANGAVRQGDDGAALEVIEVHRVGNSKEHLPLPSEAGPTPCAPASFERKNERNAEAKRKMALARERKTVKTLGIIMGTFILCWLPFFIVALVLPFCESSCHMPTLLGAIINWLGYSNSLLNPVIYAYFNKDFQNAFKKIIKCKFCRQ
Procedure, shortened: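 Membranes from HEK-293 cells expressing human 5-HT1A receptor were incubated in the dark with 4.9 nM [3H]-8-OH-DPAT for 120 min at 37 °C in 50 mM Tris-HCl, 5 mM MgSO4, pH 7.4. Nonspecific binding was taken with 10 µM 5-HT. Filters were presoaked in 0.5% PEI, and bound radioactivity was counted by scintillation. Compounds were screened at 1 µM, then given six-point curves; Ki was derived by Cheng-Prusoff. Triplicates, 2-4 experiments.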

[2] = molecular target: T2, 5-hydroxytryptamine receptor 7 (Homo sapiens, UniProt P34969); assay: Displacement of [3H]LSD from human recombinant 5HT7 receptor expressed in CHOK1 cells; assay type: cell-based, CHO-K1
Procedure, shortened: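 Transfected CHO-K1 membranes in 50 mM Tris-HCl, 10 mM MgSO4, 0.5 mM EDTA, pH 7.4, incubated 120 min at 27 °C with 3 nM [3H]LSD; nonspecific binding with 25 µM clozapine. Ligands screened at 1 µM, then six-concentration curves if displacement over 55%.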

[3] = molecular target: T2, 5-hydroxytryptamine receptor 7; assay: Agonist activity at human recombinant 5HT7 receptor expressed in CHOK1 cells assessed as increase in cAMP levels by HTRF assay; assay type: functional, cell-based, CHO-K1
[4] = organism: Homo sapiens; assay: Selectivity for human recombinant 5HT7 receptor over human recombinant 5HT1A receptor
[5] = molecular target: T2, 5-hydroxytryptamine receptor 7; assay: Agonist activity at human recombinant 5HT7 receptor expressed in CHOK1 cells assessed as increase in cAMP levels by HTRF assay relative to serotonin; assay type: functional, cell-based; settings: CHO-K1
[6] = molecular target: T2, 5-hydroxytryptamine receptor 7; assay: Antagonist activity at human recombinant 5HT7 receptor expressed in CHOK1 cells assessed as inhibition of serotonon-induced increase in cAMP levels by HTRF assay; assay type: functional, cell-based; settings: CHO-K1
[7] = molecular target: T2, 5-hydroxytryptamine receptor 7; assay: Antagonist activity at human recombinant 5HT7 receptor expressed in CHOK1 cells assessed as inhibition of serotonon-induced increase in cAMP levels by HTRF assay relative to untreated control; assay type: functional, cell-based, CHO-K1
[8] = molecular target: T3, 5-hydroxytryptamine receptor 1A (Homo sapiens) (UniProt P08908); assay: Displacement of [3H]8-OH-DPAT from human recombinant 5HT1A receptor expressed in HEK293 cells at 1 uM; assay type: cell-based
T3 sequence (whole entry): T1 sequence (P08908 whole entry)
Procedure, shortened: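 Membranes from transfected HEK-293 cells in 50 mM Tris-HCl, 5 mM MgSO4, pH 7.4, incubated in the dark 120 min at 37 °C with 4.9 nM [3H]8-OH-DPAT and 1 µM ligand (hydrochloride salt), triplicate. Nonspecific binding with 10 µM 5-HT. Filtration on 0.5% PEI-soaked filters, ice-cold Tris washes, scintillation counting; percent displacement.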

T2 sequence (P34969 whole entry): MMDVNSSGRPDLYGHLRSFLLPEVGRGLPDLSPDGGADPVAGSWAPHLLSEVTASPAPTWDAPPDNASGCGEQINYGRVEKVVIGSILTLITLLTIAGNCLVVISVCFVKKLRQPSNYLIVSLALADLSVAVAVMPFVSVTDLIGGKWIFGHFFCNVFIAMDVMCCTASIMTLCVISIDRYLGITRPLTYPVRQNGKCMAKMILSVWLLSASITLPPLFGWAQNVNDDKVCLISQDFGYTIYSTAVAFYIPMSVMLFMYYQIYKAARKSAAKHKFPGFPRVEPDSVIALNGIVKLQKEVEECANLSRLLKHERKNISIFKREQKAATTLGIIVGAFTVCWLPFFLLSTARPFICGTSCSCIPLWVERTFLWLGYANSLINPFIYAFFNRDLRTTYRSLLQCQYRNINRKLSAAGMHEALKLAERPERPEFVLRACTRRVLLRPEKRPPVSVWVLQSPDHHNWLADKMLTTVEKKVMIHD

Ki [2]	SMILES	Ki [1]	also measured
69 nM	O=C1Cc2ccccc2N1CCCCCN1CCN(c2cccc3ccccc23)CC1	16 nM	
69 nM	O=C1Cc2ccccc2N1C/C=C/CN1CCN(c2cccc3ccccc23)CC1	39 nM	
7 nM	O=C1Cc2ccccc2N1CCCCN1CCc2ccccc2C1	219 nM	EC50 [3]: 310 nM; Activity ([3]; CHO-K1): Dose-dependent effect; Ratio Ki [4]: 31; Activity [5]: 40%; Activity [6]: Dose-dependent effect
250 nM	O=C1Cc2ccccc2N1C/C=C\CN1CCN(c2cccc3ccccc23)CC1	11.5 nM	
68 nM	O=C1Cc2ccccc2N1CCCCCN1CCN(c2cccc3[nH]cnc23)CC1	18.1 nM	
> 1000 nM	O=C1Cc2ccccc2N1Cc1ccc(CN2CCN(c3cccc4ccccc34)CC2)cc1	181 nM	
47 nM	O=C1Cc2ccccc2N1CCCCN1CCN(c2cccc3ccccc23)CC1	22 nM	
> 1000 nM	O=C1Cc2ccccc2N1CC#CCN1CCN(c2cccc3ccccc23)CC1	26 nM	
89 nM	O=C1c2cccc3cccc(c23)N1CCCCCN1CCN(c2ccccc2)CC1 [UCM-5600]		Activity [8]: 92%
> 1000 nM	O=C1c2ccccc2CN1CCCCN1CCN(c2ccccc2)CC1	360 nM	

Second part, the molecule before the results:

SMILES	Ki [2]	Ki [1]	also measured
O=C1Cc2ccccc2N1CCCN1CCc2ccccc2C1	105 nM	> 1000 nM	
COc1ccccc1N1CCN(CCCCN2C(=O)Cc3ccccc32)CC1	32 nM	> 1000 nM	
COc1ccccc1N1CCN(CCCCCN2C(=O)Cc3ccccc32)CC1	63 nM	> 1000 nM	
O=C1Cc2ccccc2N1CCCCN1CCCC(c2ccccc2)C1 (stereo not drawn)	193 nM	> 1000 nM	
O=C1Cc2ccccc2N1CCN1CCc2ccccc2C1	350 nM	> 1000 nM	
O=C1Cc2ccccc2N1CCCCCN1CCN(c2ccccc2)CC1	63 nM	> 1000 nM	
O=C1Cc2ccccc2N1CCCCN1CCN(c2ccccc2)CC1	74 nM	124 nM	
CN1C[C@@H](NS(=O)(=O)N(C)C)C[C@@H]2c3cccc4c3c(cn4C)C[C@H]21 [MESULERGINE]			IC50 [7]: 120 nM
O=C1c2ccccc2CN1CCCCCN1CCN(c2ccccc2)CC1	203 nM	> 1000 nM	
O=C1Cc2ccccc2N1CCCCN1CCC(c2ccccc2)CC1	160 nM	> 1000 nM	
COc1ccccc1N1CCN(CCCCN2Cc3ccccc3C2=O)CC1	158 nM	> 1000 nM	
O=C1Cc2ccccc2N1Cc1cccc(CN2CCN(c3cccc4ccccc34)CC2)c1	> 1000 nM	> 1000 nM	
